Source: ChEMBL document CHEMBL1139414, “Conformationally constrained analogues of diacylglycerol. 29. Cells sort diacylglycerol-lactone chemical zip codes to produce diverse and selective biological activities” (J Med Chem, 2008)

Molecular target: Protein kinase C alpha type (Mus musculus, UniProt P20444)
Test: Displacement of [3H]PDBu form mouse PKCalpha by scintillation counting
How it was run: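 Partially purified mouse PKCα; competition with [³H]PDBU. ID50 obtained by fitting a sigmoidal competition curve and converted to Ki = ID50/(1+L/Kd). Pure compounds tested at 6–7 concentrations; crude library compounds at a single 1 μM concentration. Triplicates per concentration, at least three experiments; mean ± SEM.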

| SMILES | Ki [µM] |
| --- | --- |
| CN(C)c1ccc(/C=C2/CC(CO)(COC(=O)C3CCCCC3)OC2=O)cc1 (racemic) | 0.373 |
| CN(C)c1ccc(/C=C2/CC(CO)(COC(=O)c3ccccc3)OC2=O)cc1 (racemic) | 0.654 |
| Cc1ccccc1C(=O)OCC1(CO)C/C(=C/c2ccccc2)C(=O)O1 (racemic) | 0.135 |
| CC(C)c1cc(C(C)C)c(C(=O)OCC2(CO)C/C(=C/c3ccccc3)C(=O)O2)c(C(C)C)c1 (racemic) | 0.16 |
| CCCCCCC(=O)OCC1(CO)C/C(=C/c2ccc(N(C)C)cc2)C(=O)O1 (racemic) | 0.357 |
| CN(C)c1ccc(C(=O)OCC2(CO)C/C(=C/c3ccccc3)C(=O)O2)cc1 (racemic) | 0.251 |
| Cc1ccc(C(=O)OCC2(CO)C/C(=C/c3ccccc3)C(=O)O2)cc1 (racemic) | 0.138 |
| CN(C)c1ccc(/C=C2/CC(CO)(COC(=O)c3ccc(C(F)(F)F)cc3)OC2=O)cc1 (racemic) | 0.515 |
| Cc1ccc(C(=O)OCC2(CO)C/C(=C/c3ccc(N(C)C)cc3)C(=O)O2)cc1 (racemic) | 0.406 |
| Cc1cc(C)c(C(=O)OCC2(CO)C/C(=C/c3ccc(N(C)C)cc3)C(=O)O2)c(C)c1 (racemic) | 0.517 |
| COc1ccc(/C=C2/CC(CO)(COC(=O)c3ccccc3)OC2=O)cc1 (racemic) | 0.299 |
| COc1ccc(/C=C2/CC(CO)(COC(=O)C3CCCCC3)OC2=O)cc1 (racemic) | 0.156 |
| CCCCCC/C=C1/CC(CO)(COC(=O)c2ccc(N(C)C)cc2)OC1=O (racemic) | 0.131 |
| CCCCCC/C=C1/CC(CO)(COC(=O)c2ccc([N+](=O)[O-])cc2)OC1=O (racemic) | 0.146 |
| CCCCCC/C=C1/CC(CO)(COC(=O)c2ccc(C)cc2)OC1=O (racemic) | 0.0602 |
| O=C1OC(CO)(COC(=O)c2ccc([N+](=O)[O-])cc2)C/C1=C/c1ccc(C(F)(F)F)cc1 (racemic) | 0.164 |
| CCCCC(/C=C1/CC(CO)(COC(=O)c2ccc(C(F)(F)F)cc2)OC1=O)CC (racemic) | 0.187 |
| COc1ccc(/C=C2/CC(CO)(COC(=O)c3ccc(C(F)(F)F)cc3)OC2=O)cc1 (racemic) | 0.149 |
| COc1ccc(/C=C2/CC(CO)(COC(=O)c3ccc([N+](=O)[O-])cc3)OC2=O)cc1 (racemic) | 0.552 |
| CCCCC(/C=C1/CC(CO)(COC(=O)C2CCCCC2)OC1=O)CC (racemic) | 0.123 |
| CCCCC(/C=C1/CC(CO)(COC(=O)c2ccccc2)OC1=O)CC (racemic) | 0.312 |
| Cc1ccc(C(=O)OCC2(CO)C/C(=C/c3ccc([N+](=O)[O-])cc3)C(=O)O2)cc1 (racemic) | 0.212 |
| Cc1ccc(C(=O)OCC2(CO)C/C(=C/C3CCCCC3)C(=O)O2)cc1 (racemic) | 0.11 |
| O=C1OC(CO)(COC(=O)c2ccccc2)C/C1=C/c1ccc([N+](=O)[O-])cc1 (racemic) | 0.32 |

| SMILES | Ki [µM] |
| --- | --- |
| CN(C)c1ccc(C(=O)OCC2(CO)C/C(=C/c3ccc([N+](=O)[O-])cc3)C(=O)O2)cc1 (racemic) | 1.08 |
| O=C1OC(CO)(COC(=O)c2ccccc2)C/C1=C/C1CCCCC1 (racemic) | 0.203 |
| Cc1ccccc1C(=O)OCC1(CO)C/C(=C/c2ccc([N+](=O)[O-])cc2)C(=O)O1 (racemic) | 0.171 |
| CC(C)c1cc(C(C)C)c(C(=O)OCC2(CO)C/C(=C/c3ccc([N+](=O)[O-])cc3)C(=O)O2)c(C(C)C)c1 (racemic) | 0.124 |
| CCCCC(/C=C1/CC(CO)(COC(=O)c2ccccc2C)OC1=O)CC (racemic) | 0.189 |
| CCCCC(/C=C1/CC(CO)(COC(=O)c2c(C(C)C)cc(C(C)C)cc2C(C)C)OC1=O)CC (racemic) | 0.187 |
| CN(C)c1ccc(C(=O)OCC2(CO)C/C(=C/C3CCCCC3)C(=O)O2)cc1 (racemic) | 0.305 |
| Cc1ccccc1C(=O)OCC1(CO)C/C(=C/C2CCCCC2)C(=O)O1 (racemic) | 0.11 |
| CC(C)c1cc(C(C)C)c(C(=O)OCC2(CO)C/C(=C/C3CCCCC3)C(=O)O2)c(C(C)C)c1 (racemic) | 0.174 |
| O=C1OC(CO)(COC(=O)c2ccccc2)C/C1=C/c1ccccc1 (racemic) | 0.232 |
| COc1ccc(C(=O)OCC2(CO)C/C(=C/C3CCCCC3)C(=O)O2)cc1 (racemic) | 0.261 |
| O=C1OC(CO)(COC(=O)c2ccc([N+](=O)[O-])cc2)C/C1=C/c1ccccc1 (racemic) | 0.438 |
| COc1ccc(C(=O)OCC2(CO)C/C(=C/c3ccccc3)C(=O)O2)cc1 (racemic) | 0.492 |
| COc1ccc(/C=C2/CC(CO)(COC(=O)c3ccc(C)cc3)OC2=O)cc1 (racemic) | 0.181 |
| COc1ccc(/C=C2/CC(CO)(COC(=O)c3ccccc3C)OC2=O)cc1 (racemic) | 0.173 |
| CCCCC(/C=C1/CC(CO)(COC(=O)c2ccc(OC)cc2)OC1=O)CC (racemic) | 0.234 |
| CC(C)c1cc(C(C)C)c(C(=O)OCC2(CO)C/C(=C/c3ccc(N(C)C)cc3)C(=O)O2)c(C(C)C)c1 (racemic) | 0.66 |
| Cc1ccccc1C(=O)OCC1(CO)C/C(=C/c2ccc(N(C)C)cc2)C(=O)O1 (racemic) | 0.376 |
| CCCCCCC(=O)OCC1(CO)C/C(=C/c2ccc(OC)cc2)C(=O)O1 (racemic) | 0.113 |
| O=C1OC(CO)(COC(=O)c2ccc([N+](=O)[O-])cc2)C/C1=C/C1CCCCC1 (racemic) | 0.426 |
| O=C1OC(CO)(COC(=O)C2CCCCC2)C/C1=C/c1ccccc1 (racemic) | 0.108 |
| O=C1OC(CO)(COC(=O)c2ccc(C(F)(F)F)cc2)C/C1=C/c1ccc([N+](=O)[O-])cc1 (racemic) | 0.176 |
| CCCCC(/C=C1/CC(CO)(COC(=O)c2ccc(C)cc2)OC1=O)CC (racemic) | 0.171 |

The remaining compounds from weak to strong by Ki, led by results:

| Ki [µM] | SMILES |
| --- | --- |
| 0.106 | O=C1OC(CO)(COC(=O)c2ccc(C(F)(F)F)cc2)C/C1=C/C1CCCCC1 (racemic) |
| 0.105 | O=C1OC(CO)(COC(=O)C2CCCCC2)C/C1=C/c1ccc([N+](=O)[O-])cc1 (racemic) |
| 0.105 | CCCCCC/C=C1/CC(CO)(COC(=O)c2ccc(OC)cc2)OC1=O (racemic) |
| 0.103 | O=C1OC(CO)(COC(=O)c2ccc(C(F)(F)F)cc2)C/C1=C/c1ccccc1 (racemic) |
| 0.0985 | CCCCCC/C=C1/CC(CO)(COC(=O)c2ccccc2)OC1=O (racemic) |
| 0.095 | CN(C)c1ccc(C(=O)OCC2(CO)C/C(=C/c3ccc(C(F)(F)F)cc3)C(=O)O2)cc1 (racemic) |
| 0.0938 | CCCCCCC(=O)OCC1(CO)C/C(=C/c2ccc([N+](=O)[O-])cc2)C(=O)O1 (racemic) |
| 0.0896 | CCCCCCC(=O)OCC1(CO)C/C(=C/c2ccccc2)C(=O)O1 (racemic) |
| 0.0894 | O=C1OC(CO)(COC(=O)C2CCCCC2)C/C1=C/C1CCCCC1 (racemic) |
| 0.0865 | COc1ccc(C(=O)OCC2(CO)C/C(=C/c3ccc(C(F)(F)F)cc3)C(=O)O2)cc1 (racemic) |
| 0.0828 | CC(C)C(=O)OCC1(CO)C/C(=C/c2cc(C(F)(F)F)cc(C(F)(F)F)c2)C(=O)O1 (racemic) |
| 0.0775 | CCCCCCC(=O)OCC1(CO)C/C(=C/C2CCCCC2)C(=O)O1 (racemic) |
| 0.0745 | CCCCCCC(=O)OCC1(CO)C/C(=C/C(CC)CCCC)C(=O)O1 (racemic) |
| 0.0735 | CCCCC(CC)C(=O)OCC1(CO)C/C(=C/c2ccc([N+](=O)[O-])cc2)C(=O)O1 (racemic) |
| 0.0724 | O=C1OC(CO)(COC(=O)c2ccc(C(F)(F)F)cc2)C/C1=C/c1ccc(C(F)(F)F)cc1 (racemic) |
| 0.0702 | CC(C)C(=O)OCC1(CO)C/C(=C/c2cccc(C(F)(F)F)c2)C(=O)O1 (racemic) |
| 0.07 | CC(C)c1cc(C(C)C)c(C(=O)OCC2(CO)C/C(=C/c3ccc(C(F)(F)F)cc3)C(=O)O2)c(C(C)C)c1 (racemic) |
| 0.0694 | Cc1cc(C)c(C(=O)OCC2(CO)C/C(=C/C3CCCCC3)C(=O)O2)c(C)c1 (racemic) |
| 0.0661 | CCCCC(/C=C1/CC(CO)(COC(=O)c2c(C)cc(C)cc2C)OC1=O)CC (racemic) |

| Ki [µM] | SMILES |
| --- | --- |
| 0.0641 | O=C1OC(CO)(COC(=O)c2ccccc2)C/C1=C/c1ccc(C(F)(F)F)cc1 (racemic) |
| 0.0627 | CCCCC(/C=C1/CC(CO)(COC(=O)C(CC)CCCC)OC1=O)CC (racemic) |
| 0.0602 | Cc1cc(C)c(C(=O)OCC2(CO)C/C(=C/c3ccccc3)C(=O)O2)c(C)c1 (racemic) |
| 0.0557 | CCCCCC/C=C1/CC(CO)(COC(=O)c2ccc(C(F)(F)F)cc2)OC1=O (racemic) |
| 0.0539 | CCCCC(CC)C(=O)OCC1(CO)C/C(=C/c2ccc(OC)cc2)C(=O)O1 (racemic) |
| 0.053 | Cc1ccc(C(=O)OCC2(CO)C/C(=C/c3ccc(C(F)(F)F)cc3)C(=O)O2)cc1 (racemic) |
| 0.0495 | CCCCCC/C=C1/CC(CO)(COC(=O)c2ccccc2C)OC1=O (racemic) |
| 0.0478 | Cc1ccccc1C(=O)OCC1(CO)C/C(=C/c2ccc(C(F)(F)F)cc2)C(=O)O1 (racemic) |
| 0.0414 | CCCCCC/C=C1/CC(CO)(COC(=O)c2c(C)cc(C)cc2C)OC1=O (racemic) |
| 0.0375 | Cc1cc(C)c(C(=O)OCC2(CO)C/C(=C/c3ccc([N+](=O)[O-])cc3)C(=O)O2)c(C)c1 (racemic) |
| 0.0354 | CCCCCCC(=O)OCC1(CO)C/C(=C/c2ccc(C(F)(F)F)cc2)C(=O)O1 (racemic) |
| 0.035 | CCCCC(CC)C(=O)OCC1(CO)C/C(=C/c2ccccc2)C(=O)O1 (racemic) |
| 0.0319 | O=C1OC(CO)(COC(=O)C2CCCCC2)C/C1=C/c1ccc(C(F)(F)F)cc1 (racemic) |
| 0.0302 | CCCCC(CC)C(=O)OCC1(CO)C/C(=C/C2CCCCC2)C(=O)O1 (racemic) |
| 0.0289 | CCCCCC/C=C1/CC(CO)(COC(=O)C2CCCCC2)OC1=O (racemic) |
| 0.0251 | Cc1cc(C)c(C(=O)OCC2(CO)C/C(=C/c3ccc(C(F)(F)F)cc3)C(=O)O2)c(C)c1 (racemic) |
| 0.0152 | CCCCCC/C=C1/CC(CO)(COC(=O)C(CC)CCCC)OC1=O (racemic) |
| 0.0133 | CC(CC(=O)OCC1(CO)C/C(=C/c2cccc(C(F)(F)F)c2)C(=O)O1)CC(C)(C)C (racemic; form 1) |
| 0.0031 | CCCCC(CC)C(=O)OCC1(CO)C/C(=C\c2ccc([N+](=O)[O-])cc2)C(=O)O1 (racemic) |
